Screens (PubChem BioAssay)
CHOP inh: inhibitors of CHOP induction in ER stress response; inhibition, % at 10 µM; CHO-K1 CHOP-promoter luciferase, tunicamycin-induced, 15-18 h; 3.8% of 220,000 active; AID 2732;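 active means compounds that reduced the stress-induced luciferase reporter signal by more than about 70% of percent inhibition, limit read from the data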;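 further: 0% = tunicamycin plus vehicle and 100% = wells without tunicamycin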
Autophagy HCS: modulators of autophagy. 0.98% of 190,000 active. calls only at 10 µM (by protocol). MEF GFP-LC3 puncta imaging; test concentration mostly 10 µM;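 active means percentage of spot-positive cells more than 3 SD above its plate mean, without a fluorescence outlier flag or 80% toxicity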;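 further: spot-positive cell cutoff set from DMSO-treated cells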
MT stabilizer: stabilizes microtubules in HeLa cells; HeLa tubulin immunostaining HCS, 24 h; share of cells brighter than vehicle mean+2SD; % tubulin-high responders, % at 10 µM; 0.83% of 200,000 active; AID 2205;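 active means plate Z-score above 3 for both tubulin-high and condensed-nucleus cell shares, with cell loss under 80%, at 10 µM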;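 further: anti alpha tubulin signal scored within the nucleus-defined area of each cell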
Dynein transport: blocks dynein driven cargo transport along microtubules | 3617.4 mouse cells, GR-EGFP nuclear translocation imaging; test concentration mostly 20 µM; stimulated with dexamethasone, 1 µM; active compounds read low | z-score, hits read low | 0.47% of 220,000 active;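 active means plate z-score of nuclear minus cytoplasmic receptor signal below a set negative limit, without overly bright fluorescence or cell loss, cut at about -3.5 in these data, passing the limit was not always enough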;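 further: z-score of nuclear minus cytoplasmic ring GR-EGFP intensity difference per well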
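Also added: dexamethasone, 1.0 µM final. Medium: tet-free, stripped-serum medium. Detection: fixed, Hoechst-stained cells imaged at 10x for EGFP. Read-out: nuclear-to-cytoplasmic GR-EGFP distribution per well. Times: induction 48 h, compound 1 h, agonist 30 min.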
L major viab: inhibitors of Leishmania major promastigote growth; Leishmania major promastigotes, resazurin fluorescence viability; inhibition, % at 10 µM; 9% of 200,000 active; in the data active means inhibition above about 50%;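 further: promastigotes grown with compound for 44 hours at 28 °C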
bCat nuc transl: alters nuclear translocation of beta-catenin in HeLa cells; 0.3% of 190,000 active; nuclear translocation activity, % at 5 µM; immunofluorescence imaging;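 active means nuclear translocation activity above 50% at 5 µM, with a well cell count of 50 or more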;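 further: per-cell ratio of nuclear to cytoplasmic median beta-catenin stain intensity; plate controls were DMSO negative control for no effect and GSK-3 inhibitor IX positive control for full effect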
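Test system: human HeLa cell line; Doses: 5 µM primary, 0.02–20 µM confirmation; Incubation: 24 h compound exposure, 37°C; Detection: beta-catenin immunofluorescence imaging with DAPI; Read-out: beta-catenin nuclear/cytoplasmic ratio, % activation.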
Starred values were filed as active, the others as inactive; i = inactive; ? = inconclusive; · = not tested or not shown; ! = not active in a repeat. Only some compounds are listed: those with a hit (about 12% of all), similar ones and a draw of the others.

SMILES | CHOP inh | Autophagy HCS | MT stabilizer | Dynein transport | L major viab | bCat nuc transl
N#Cc1c(-n2cccc2C=O)sc2c1CCCC2 | 24.1 | i | 2.7 | 1.37 | 52.3* | -0.1
COc1ccc(NC(=O)CSc2nnc(-c3ccccc3)n2N)cc1 | -5.6 | i | 3.6 | -0.257 | -3.9 | -2.7
Cc1cc(Cl)ccc1NC(=S)NCc1cccs1 | 16.1 | i | 3.6 | -0.487 | 77.0* | -1.3
Oc1c(CN2CCc3ccccc3C2)cc(Cl)c2cccnc12 | · | ? | 2.8 | -0.696 | 100.4* | ·
CCOCCCNCc1ccc(OCCC(C)C)c(OC)c1 | 19.8 | i | 2.8 | -0.583 | 85.4* | 0.5
O=P(OC1CCCCC1)(OC1CCCCC1)C(O)c1ccc(Cl)cc1Cl (centres undefined) | 91.6* | i | 1.3 | -0.649 | 51.7* | -1.1
Cc1c(C(=O)NCCCN2CCOCC2)oc2c1C1(CCC2)SCCS1 | 5.1 | i | 2.3 | -0.611 | 87.8* | -0.5
CCCN1CCC(=NNc2ccc(C(=O)O)cc2)CC1 | 32.8 | i | 5.7 | -0.227 | 90.4* | 5.1
CC(=O)c1sc(N2CCOCC2)nc1-c1ccccc1 | -12.6 | i | 1.6 | -0.333 | -10.3 | -1.2
CN(C)c1ccc(NC(=O)C(=O)C2C(=O)Nc3ccccc32)cc1 (centres undefined) | -16.0 | · | · | 0.954 | · | -1.1
Cc1ccccc1CNC(=O)c1ccc(CSCc2ccccc2)cc1 | -2.5 | i | 0.7 | -0.125 | 6.8 | -0.6
COC(=O)CC1C(=O)NCCN1C(=O)CSc1nc2ccc([N+](=O)[O-])cc2s1 (centres undefined) | 5.3 | i | 2.5 | -0.224 | 13.9 | -0.1
CCCCNCCOCCSc1ccc(Cl)cc1 | -0.5 | i | 1.4 | -0.496 | 98.5* | 3.1
COc1cc(C2NC(=O)NC(C)=C2C(=O)OCC2CCCO2)cc(OC)c1OC (centres undefined) | -8.8 | i | 2.1 | -0.00811 | -1.8 | -0.5
Cc1ccc(C(=O)OCC(=O)c2c[nH]c3ccccc23)cc1S(=O)(=O)N1CCCCC1 | 60.7 | i | 5.1 | 0.959 | 13.2 | -4.6
CCOC(=O)c1ccc(NC(=O)CC2S/C(=N/N=C/c3c[nH]c4ccccc34)NC2=O)cc1 (centres undefined) | 38.2 | i | 0.8 | 0.776 | 62.4* | -0.1
COc1ccc(CCCC(=O)N/N=C/c2cccc(OC)c2O)cc1C | 45.0 | i | 2.3 | -0.14 | 97.9* | 0.8
CCOC(=O)Cc1csc(NC(=O)CSc2ncnc3c2cnn3-c2ccccc2Cl)n1 | 11.3 | i | 4.5 | -1.02 | 12.6 | 4.8
O=C(CSc1nnc(-c2ccncc2)n1Cc1ccco1)OC1CCCCC1 | 4.8 | i | 5.3 | 1.89 | 81.3* | -2.5
CN(c1ccccc1C(=O)Nc1ccc(S(=O)(=O)N2CCOCC2)cc1)S(=O)(=O)c1ccccc1 | 21.8 | i | 5.1 | 3.35 | 90.8* | 2.4
CCCCC1CCC(C(=O)OCC(=O)Nc2ccc(S(N)(=O)=O)cc2)CC1 (centres undefined) | 26.2 | i | 1.9 | 0.0548 | 52.0* | -0.2
CC(C)Oc1ccc(/C=N/NC(=O)C2CCCN2S(=O)(=O)c2ccc(Cl)cc2)cc1 (centres undefined) | 78.9* | i | 2.3 | 0.815 | 59.8* | -0.1
COc1ccccc1CNC(=O)C1(c2ccc(Cl)cc2)CC1 | -10.8 | i | 2.0 | 0.846 | 0.7 | -0.1
Fc1ccc(Nc2nc(-c3ccncc3)nc3ccccc23)cc1 | 89.7* | i | 4.7 | -0.283 | 21.9 | 0.5
COc1ccc(/C=N/NC(=O)c2nc(-c3ccccc3)cc(-c3ccccc3)n2)cc1O | 7.0 | i | 3.0 | 1.78 | 98.9* | -1.1
SMILES | CHOP inh | Autophagy HCS | MT stabilizer | Dynein transport | L major viab | bCat nuc transl
COc1ccc(NC(=O)CN(c2cc(C)cc(C)c2)S(=O)(=O)c2c(C)noc2C)cc1OC | 18.3 | i | 6.2 | -0.927 | 6.4 | 0.4
CCc1ccnc(NS(=O)(=O)c2ccc3c(c2)CCO3)c1 | 5.3 | · | · | 0.698 | · | -1.9
O=C(Nc1ccc2c(c1)OCO2)N1CCN(c2ncc(C(F)(F)F)cc2Cl)CC1 | 51.4 | i | 2.1 | -0.973 | 68.1* | -1.0
COc1ccc(-c2cc(C(F)F)n3ncc(C(=O)N4CCCCC4)c3n2)cc1 | 39.3 | i | 2.7 | 1.69 | 100.0* | -2.1
Cc1cccc(C)c1NC(=O)/C(=C/c1ccco1)c1ccccc1 | 21.9 | i | 1.7 | 0.865 | 20.4 | ·
CCN1CCN(C(=O)CCc2nc3ccccc3n2-c2ccccc2)CC1 | 26.9 | i | 2.7 | 0.649 | 57.5* | ·
CCCCCn1c(CN2CCN(c3cccc(Cl)c3)CC2)nc2c1c(=O)[nH]c(=O)n2C | 64.6 | i | 3.1 | 2.72 | 6.2 | -8.3
COc1ccc(NC(=S)NC(=O)/C=C/c2cccs2)cc1 | 37.7 | i | 2.3 | 0.353 | -0.3 | -2.9
Cc1onc(-c2c(F)cccc2Cl)c1C(=O)Nc1cccc(S(=O)(=O)NCc2ccco2)c1 | 24.4 | i | 2.4 | 0.0155 | 18.4 | 1.1
OCCNCCSc1ccc(Cl)cc1 | 23.5 | i | 1.4 | -0.907 | -0.5 | -0.8
O=C(Nc1ccc(N2CCOCC2)cc1)c1nc2ccccc2s1 | 22.7 | · | · | -0.0225 | · | 0.0
O=C1Nc2ccccc2N=C(c2ccccc2)c2ccccc21 | -8.0 | · | · | 0.399 | · | -1.4
O=C(N/N=C/c1ccc([N+](=O)[O-])o1)c1cc2ccccc2o1 | -29.6 | · | · | -1.06 | · | -0.3
CCN(CC)S(=O)(=O)c1ccc(OC)c(NC(=O)CSc2cc(Cl)ccc2Cl)c1 | 30.2 | i | 1.8 | -0.205 | 98.0* | -0.6
Cc1ccc(Cl)cc1N1CCN(Cc2cc(=O)n3ccsc3n2)CC1 | 6.9 | i | 1.9 | 1.19 | 4.5 | 3.0
O=C(CCN1CCCCC1)N/N=C/c1ccc(Br)cc1 | -21.8 | i | 4.4 | 0.695 | 82.8* | -3.1
CC1CCCC(NC(=O)COC(=O)CCC2CCCC2)C1C (centres undefined) | 36.3 | i | 1.3 | 0.701 | -0.1 | 1.2
CC(=O)Nc1ccc(NC(=O)C/C(C)=N/NC(=O)C(=O)Nc2ccc(C)c(Cl)c2)cc1 | 87.2* | · | · | -0.226 | · | -0.7
CCOc1ccc(NS(=O)(=O)c2ccc(OCC)c3ncccc23)cc1 | 8.0 | i | 43.8* | -0.569 | 5.2 | -0.8
O=[N+]([O-])c1cccc(/C=C/c2nc3ccc([N+](=O)[O-])cc3[nH]2)c1 | 17.2 | i | 1.5 | 0.794 | 54.8* | -3.4
CCOC(=O)c1ccc(OS(=O)(=O)c2ccccc2)c(OC)c1 | 2.7 | i | 1.8 | 1.05 | 92.4* | 0.5
CCOC(=O)c1c(NC(=O)Cn2nnc(-c3ccc(Cl)cc3)n2)sc(CC)c1C | 13.4 | i | 0.9 | -0.347 | -3.0 | -3.7
